M1 antagonist: blocks the rat M1 muscarinic receptor response to acetylcholine; P08482; CHO-M1 cells, Fluo-4 calcium, ACh EC80 antagonist mode; active compounds read low; B-score at 10 µM; 64,000 tested, 3.4% active;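 active means calcium fluorescence response, raw or row-and-column corrected B-score, differing from the plate sample mean either way at a set confidence level, mostly lower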
SF1 activator: activates the human nuclear receptor SF-1. 65,000 tested, 1.9% active. activation, % at 10 µM. CHO-K1 Gal4-SF-1 LBD luciferase reporter; % increase over DMSO SF-1-specific signal. AID 522. Q13285;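 active means activation above the mean activation of all tested compounds plus 3 SD, cut at about 50% in these data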
Target sequence (Q13285 whole entry, looked up, the tested form may be a part): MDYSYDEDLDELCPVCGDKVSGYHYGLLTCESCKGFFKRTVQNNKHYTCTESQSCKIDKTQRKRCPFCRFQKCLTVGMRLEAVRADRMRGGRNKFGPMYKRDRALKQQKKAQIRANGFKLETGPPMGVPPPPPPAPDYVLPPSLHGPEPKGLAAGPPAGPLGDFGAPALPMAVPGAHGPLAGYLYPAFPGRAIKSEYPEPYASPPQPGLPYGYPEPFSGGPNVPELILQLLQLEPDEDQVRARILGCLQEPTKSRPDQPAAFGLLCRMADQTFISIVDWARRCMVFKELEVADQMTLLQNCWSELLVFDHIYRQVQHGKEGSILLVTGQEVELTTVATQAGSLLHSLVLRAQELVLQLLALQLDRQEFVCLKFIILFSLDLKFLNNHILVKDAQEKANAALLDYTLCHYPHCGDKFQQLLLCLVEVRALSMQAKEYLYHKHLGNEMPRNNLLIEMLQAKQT
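Material: Transient Gal4-SF-1 LBD reporter, CHO-K1 | Input: 4,000 cells/well | Dosing: One dose, 10 µM compound, 1% DMSO | Incubation: 20 h compound treatment, 37 °C | Detection: SteadyLite luciferase luminescence | Evaluation: Percent activation relative to DMSO median and mock-transfected background | Benchmarks: DMSO-treated SF-1-transfected cells as negative, DMSO-treated mock-transfected cells lacking SF-1 as background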
RORa activator: activates the human nuclear receptor RORA; activation, % at 10 µM; AID 560; 65,000 tested, 1.5% active; P35398; CHO-K1 Gal4-RORA LBD luciferase reporter, luminescence; percent increase over mock-subtracted basal signal;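 active means activation above the mean of all tested compounds plus 3 SD, cut at about 49% in these data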
M1 ag: M1 muscarinic receptor agonism. 64,000 tested, 3% active. AID 626. B-score at 10 µM. CHO-M1 cells, Fluo-4 calcium fluorescence, agonist mode; active compounds read high;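 active means fluorescence rise, raw or as B-score row- and column-corrected plate score, outside the 99.7% band of its plate's samples, either direction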
HePTP inhibitor: human HePTP phosphatase inhibition. P35236. recombinant HePTP phosphatase activity, OD absorbance. inhibition, % at 20 µM. 110,000 tested, 0.64% active. AID 521; in the data active means inhibition above about 50%; inconclusive means no clear call, values can overlap the other calls
D1 allo mod: allosteric modulators of human D1 dopamine receptor. HEK293 D1, CRE-luciferase, dopamine EC30 potentiation; actives deviate in either direction. B-score at 10 µM. 58,000 tested, 5.9% active;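 active means luminescence count or its row- and column-corrected plate score outside the 99.7% band of the plate's sample wells, on either side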
M1 agonist conf: confirmation of rat M1 muscarinic receptor agonists; shares compounds with M1 ag; CHO-M1 cells, Fluo-4 calcium fluorescence, agonist mode; actives lie on both sides; fluorescence change (max-min) at 10 µM; 1,700 tested, 19% active; AID 1488;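 active means fluorescence change differs from the solvent-only DMSO control mean at a set confidence level in both duplicate runs; inconclusive means differs from solvent-only control mean in just one of two runs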;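 further: an EC20 dose of acetylcholine follows compound addition during the same imaging run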
M4 agonist ctr: activates rat M4 receptor in counter-screen for M1 agonists | 1,700 tested, 9% active | CHO M4/Gqi5 cells, Fluo-4 calcium fluorescence, agonist mode; actives lie on both sides | fluorescence change (max-min) at 10 µM | shares compounds with M1 ag;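 active means fluorescence change differing from the plate's solvent-only control wells at 99.7% confidence in both duplicates, whether higher or lower; inconclusive means differs from solvent controls in only one of two duplicates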
Each line names hits and unclear results; the compound was inactive in the other large screens (follow-up assays come after a bar, where shown). An excerpt weighted towards active compounds, which were near 8.2% of everything screened.

CCOC(=O)C1=C2SCCN2C(=O)C(C#N)C1(C)C (stereo not drawn)	M1 ag 3.5 | M1 agonist conf inactive | M4 agonist ctr inactive
CCCC(=O)c1ccc(N2CCN(C(=O)c3ccccc3Br)CC2)c(F)c1	M1 antagonist -3.2, M1 ag 3.1 | M1 agonist conf inconclusive | M4 agonist ctr inactive
O=C(Nc1nnc(CCN2CCCCC2)s1)C1CCCCC1	M1 ag 2.7 | M1 agonist conf inconclusive | M4 agonist ctr inactive
CCOc1ccc(C2C(C#N)=C(N)Oc3n[nH]c(C)c32)cc1OC(=O)C1CC1 (stereo not drawn)	M1 ag 4.6 | M1 agonist conf inactive | M4 agonist ctr inactive
COc1ccccc1N1CCN(C(=O)CCCC2=NS(=O)(=O)c3ccccc3N2)CC1	M1 ag 3.2 | M1 agonist conf -22 | M4 agonist ctr inactive
CCSC1=N/C(=C\c2ccc(C(=O)O)cc2)C(=O)S1	none
O=C(N1CCCC1)n1c(Cc2ccccc2)nc2ccccc21	M1 ag 6.4 | M1 agonist conf inconclusive | M4 agonist ctr -82
O=C(Nc1nccs1)c1cc(N2CCOCC2)nc2ccccc12	M1 ag 3.1 | M1 agonist conf inactive | M4 agonist ctr inactive
CCC(C)NC(=O)Cn1c(=O)n(-c2ccccc2)c(=O)c2ccc(C(=O)NCc3ccco3)cc21 (stereo not drawn)	none
CC(=O)c1cccc(-c2ccc(/C=C3\C(=O)N(c4cccc(C(=O)O)c4)N=C3C)o2)c1	none (no result: M1 antagonist, SF1 activator, RORa activator, M1 ag, D1 allo mod)
N#Cc1ccc(COc2ccc(CCO)cc2-n2nc3ccccc3n2)cc1	M1 ag 5.5 | M1 agonist conf inactive | M4 agonist ctr inactive
CN(C)c1oc(-c2ccccc2F)nc1C#N	M1 ag 8.31 | M1 agonist conf inactive | M4 agonist ctr inactive
Cc1ccc2c(c1)-c1c(cnn1CC(=O)N1CCCN(Cc3ccccc3F)C1)CO2	M1 ag 3.4, D1 allo mod -2.9 | M1 agonist conf inconclusive | M4 agonist ctr inactive
CCCc1cc(=O)oc2cc3occ(C)c3cc12	M1 ag 2.7 | M1 agonist conf inactive | M4 agonist ctr inconclusive
Cc1nc2c(C)cccc2c2c1CC(C)O2 (stereo not drawn)	none (no result: M1 antagonist, SF1 activator, RORa activator, M1 ag, D1 allo mod)
CCN(CC)C1CC(=O)N(c2cccc(C)c2)C1=O (stereo not drawn)	none
CC(C)COC(=O)NCCOC(=O)Nc1cccc(Cl)c1	M1 antagonist -2.2, M1 ag 7.5 | M1 agonist conf inactive | M4 agonist ctr -85
CCOC(=O)c1c(NC(=O)C2C(C=C(Cl)Cl)C2(C)C)sc2c1CCCC2 (stereo not drawn)	none (no result: M1 antagonist, SF1 activator, RORa activator, M1 ag, D1 allo mod)
O=C(CC1(O)C(=O)N(Cc2ccc3c(c2)OCO3)c2ccccc21)c1ccccc1 (stereo not drawn)	none
Cn1c(=O)c2nc(NCc3ccccc3)cnc2n(C)c1=O	M1 ag 10 | M1 agonist conf 203 | M4 agonist ctr 166
c1ccc(-n2nnnc2NCCc2c[nH]c3ccccc23)cc1	M1 ag 5.8 | M1 agonist conf inactive | M4 agonist ctr inconclusive
Clc1ccc(NC2=NCCCCC2)cc1	none
COc1ccc(C2C(C(=O)Nc3ccccc3)=C(C)Nc3nc(CCCO)nn32)cc1 (stereo not drawn)	none
Cc1cccc(N2C(=O)CC(Sc3nc(C)c4c(n3)CCCC4)C2=O)c1 (stereo not drawn)	none
COc1ccccc1CCNC(=O)c1cnn2c(C(F)F)cc(C)nc12	M1 ag 2.5 (no result: D1 allo mod) | M1 agonist conf inactive | M4 agonist ctr inactive
c1ccc2c(c1)[nH]c1c(N3CCC4(CC3)OCCO4)ncnc12	none
O=C(O)c1ccc(S(=O)(=O)NC2CCCc3ccccc32)cc1 (stereo not drawn)	M1 ag 2.9 | M1 agonist conf inconclusive | M4 agonist ctr inconclusive
COc1ccc(/C(N)=N/OC(=O)COc2ccc(C)cc2C)cc1	none (no result: M1 antagonist, SF1 activator, RORa activator, M1 ag, D1 allo mod)
CC(=O)c1c(C)nn(CC(O)Cn2c3c(c4cc(C)ccc42)CCCC3=O)c1C (stereo not drawn)	M1 ag 5.2 | M1 agonist conf -42 | M4 agonist ctr inactive
CC(C)(C)c1ccccc1NC(=O)c1cccnc1	none
Cc1ccc(NC(=O)C2CCCN(S(=O)(=O)c3c(C)noc3C)C2)cc1F (stereo not drawn)	none
CCn1c2ccccc2c2cc(/C=N/NC(=O)c3cccc(Br)c3)ccc21	none (no result: M1 antagonist, SF1 activator, RORa activator, M1 ag, D1 allo mod)
CN(C)S(=O)(=O)c1ccc(S(=O)(=O)N(Cc2ccccn2)Cc2ccco2)cc1	none (no result: M1 antagonist, M1 ag, D1 allo mod)
CSC(=NS(=O)(=O)c1ccc(C)cc1)SC	none
CCOC(=O)C1CCCN(c2ncnc3c2oc2ccccc23)C1 (stereo not drawn)	M1 antagonist -3.34, M1 ag 4.21 | M1 agonist conf inactive | M4 agonist ctr inactive
COc1nc(NCCc2ccc(OC)c(OC)c2)nc(OC)n1	none
CN(C)c1ccc(C2C=C(c3ccc(Cl)cc3OC(F)F)Nc3ncnn32)cc1 (stereo not drawn)	M1 ag 18 | M1 agonist conf 85 | M4 agonist ctr inactive
N#Cc1c(N)sc(=S)c2c1CCCCC2	M1 ag 13 (no result: D1 allo mod) | M1 agonist conf inactive | M4 agonist ctr inactive
CCC1CCCCN1C(=O)CSc1nnc(-c2cccc(Cl)c2)o1 (stereo not drawn)	M1 ag 2.5 | M1 agonist conf inactive | M4 agonist ctr inactive
Cc1cccc(N=c2oc3cc(O)ccc3cc2C(N)=O)c1	M1 ag 5.4 | M1 agonist conf inactive | M4 agonist ctr inactive
O=C(CSc1nc(-c2ccco2)cc(C(F)(F)F)n1)Nc1ccc(C(=O)N2CCCCC2)cc1	M1 ag 6.69 (no result: D1 allo mod) | M1 agonist conf inconclusive | M4 agonist ctr inconclusive
c1ccc2c(c1)CCN(c1ncnc3c1[nH]c1ccccc13)C2	M1 antagonist -3.4, M1 ag 5.6 (no result: D1 allo mod) | M1 agonist conf inactive | M4 agonist ctr inactive
CC(=O)N1CCN(c2ccc(Nc3ncnc4c3oc3ccccc34)cc2)CC1	M1 ag 8.9 | M1 agonist conf inactive | M4 agonist ctr inconclusive
O=C(NCCCN1CCC(Cc2ccccc2)CC1)C1CCC(=O)N1C1CCCC1 (stereo not drawn)	none
O=C(Cn1ncc2c(=O)oc3ccccc3c21)N1CCCN(Cc2ccccc2F)C1	M1 ag 6 | M1 agonist conf inactive | M4 agonist ctr inactive
Cc1ccc2occ(C(c3nnnn3C3CCCC3)N3CCN(C(=O)c4ccco4)CC3)c(=O)c2c1 (stereo not drawn)	M1 ag 2.7 | M1 agonist conf inconclusive | M4 agonist ctr inconclusive
Clc1ccc(C(c2nnnn2C2CCCC2)N2CCSCC2)cc1 (stereo not drawn)	M1 ag 8 (no result: D1 allo mod) | M1 agonist conf inactive | M4 agonist ctr inconclusive
